From PubChem BioAssay AID2764 (Sanford-Burnham Center for Chemical Genomics, 2010) come the findings set out here.

For the experiment, the target named is Apelin receptor (Homo sapiens) (UniProt P35414). The experiment can be described thus: agonists of human apelin receptor APJ, confirmation, cell-based, single concentration, CHO-K1, beta-arrestin, luminescence (AID 2764).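 Also: plate controls were DMSO wells for no effect and apelin-13 at 10 nM for full effect.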 Particulars: CHO-K1 APJ PathHunter beta-arrestin, at 20 µM, hits give high values. An outline of the steps: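 doses = single dose, compounds 20 µM final, 1% DMSO | assay system = CHO-K1 AGTRL-1 (APJ) PathHunter cells, ProLink-APJ, EA-beta-arrestin fusions | signal = luminescence, enzyme-fragment complementation | timing = overnight cell seeding, 90 min compound exposure at 25 °C, 60 min detection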

This is one part of the list. Unmarked numbers belong to inactive results.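 The calls were made as follows: active = activation above 40%, taking the highest of four retests; inactive = the rest.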

Chain of Apelin receptor (Homo sapiens) (P35414 whole entry, looked up, the tested form may be a part): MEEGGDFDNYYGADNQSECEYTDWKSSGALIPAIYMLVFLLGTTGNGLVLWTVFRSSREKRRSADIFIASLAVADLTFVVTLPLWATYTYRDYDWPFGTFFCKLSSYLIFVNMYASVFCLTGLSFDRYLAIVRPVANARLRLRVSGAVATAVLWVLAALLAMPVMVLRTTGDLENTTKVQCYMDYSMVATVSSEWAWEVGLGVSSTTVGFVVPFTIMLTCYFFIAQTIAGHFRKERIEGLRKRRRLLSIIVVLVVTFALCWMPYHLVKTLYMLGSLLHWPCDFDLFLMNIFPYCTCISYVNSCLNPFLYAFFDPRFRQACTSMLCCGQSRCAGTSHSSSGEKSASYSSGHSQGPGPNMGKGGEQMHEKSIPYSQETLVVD

For `CCCCCCc1cc2cc(-c3nnc(-c4ccccc4)o3)c(=O)oc2cc1O`, the activation is -0.485%.

Turning to `Nc1nc(-c2sc3nc4c(cc3c2N)CCCC4)nc(N2CCOCC2)n1`, the activation is 15%.

`Cc1ccc2nc(-c3ccc(NC(=O)c4cccnc4)cc3)oc2c1`: the activation was 18.4%.

Take `CCOc1cc2[nH]c(=S)n(CCCN3CCCC3=O)c(=O)c2cc1OCC`: the activation is 20.1%.

`COc1ccc(C(=O)O/N=C(\N)Cc2ccc(Cl)cc2Cl)cc1OC`: the activation is 24.9%.

For `CCC(C)(C)C1CCC(=NNC(=O)c2ccc(Br)o2)CC1` (configuration not stated), the activation is 12.3%.

As for `CC1=C/C(=N\OS(=O)(=O)c2ccccc2)C=CC1=O`, the activation was 30.6%.

`COc1cc(NC(=O)C2=C(C)OCCS2)c(Cl)cc1C(=O)NCCN1CCN(C)CC1`: the activation was 11.7%.

For `CC(=O)N1CCCc2cc(S(=O)(=O)N3CCCC(C(=O)N4CCN(c5cccc(Cl)c5)CC4)C3)ccc21` (configuration not stated), the activation is 27.4%.

In the case of `CCCc1ccc(OCc2ccc(C(=O)N/N=C/c3cccc([N+](=O)[O-])c3)o2)c(OC)c1`, the activation was 19.3%.

Regarding `Cc1ccccc1-n1nnc2c(=O)oc3ccccc3c21`, the activation was 7.92%.

`O=C(CSc1nc(Nc2ccccc2)nc(N2CCOCC2)n1)Nc1cc(Cl)ccc1O`: the activation was 15.9%.
